SIRT5 block: inhibitors of human sirtuin-5 desuccinylase | 330,000 compounds, 1.1% hits | inhibition, % at 15 µM | Q9NXA8 | AID 652115 | Purified SirT5, succinyl-peptide AMC, trypsin-coupled fluorescence; in the data active = inhibition above about 15%; inconclusive = no clear call, values can overlap the other calls
E-selectin induc: induces E-selectin expression in human endothelial cells. 260,000 compounds, 0.37% hits. AID 686992. HUVEC E-selectin immunofluorescence imaging; normalized: neutral wells 0, TNF-alpha wells 100. activation, % at 7.58 µM;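 active = mean E-selectin-positive cell signal at least 10% of the positive control, reached in at least 60% of replicates, without over 20% cell loss; inconclusive = no rule given, readout overlaps actives, possibly toxicity-flagged; inactive = the rest, including those meeting only one limit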
Target sequence (P16581 whole entry, looked up): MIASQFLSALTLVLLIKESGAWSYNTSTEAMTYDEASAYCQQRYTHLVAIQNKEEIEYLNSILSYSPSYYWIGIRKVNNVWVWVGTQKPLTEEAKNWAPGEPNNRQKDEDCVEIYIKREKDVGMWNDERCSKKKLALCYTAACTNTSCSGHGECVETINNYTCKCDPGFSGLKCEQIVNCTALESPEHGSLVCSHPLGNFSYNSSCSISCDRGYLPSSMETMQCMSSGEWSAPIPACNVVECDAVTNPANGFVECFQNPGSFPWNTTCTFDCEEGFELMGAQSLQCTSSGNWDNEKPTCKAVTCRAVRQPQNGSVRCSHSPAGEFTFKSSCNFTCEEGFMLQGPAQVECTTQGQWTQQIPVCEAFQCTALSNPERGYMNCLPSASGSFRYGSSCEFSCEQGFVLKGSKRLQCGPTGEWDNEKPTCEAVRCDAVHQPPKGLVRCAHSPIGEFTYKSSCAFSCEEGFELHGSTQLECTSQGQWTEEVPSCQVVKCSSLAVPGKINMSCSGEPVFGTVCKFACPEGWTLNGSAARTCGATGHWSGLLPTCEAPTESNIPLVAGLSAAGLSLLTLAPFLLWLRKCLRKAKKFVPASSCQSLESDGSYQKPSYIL
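System: HUVEC / Compound: single concentration / Signal: immunofluorescence imaging / Read-out: percent E-selectin-positive cells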
FN deposition inh: fibronectin deposition inhibition | AH1F fibroblasts, Alexa488-fibronectin deposition fluorescence, overnight | inhibition, % at 12.6 µM | 350,000 compounds, 0.086% hits | AID 743247;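 active = mean inhibition across replicates of 30% or more, regardless of how many single replicates reach that level; inconclusive = mean under 30% yet at least half of replicates reach 30%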;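 note: positive control wells lacked labelled fibronectin entirely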
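Schedule: 1 h cell adhesion before compound, then overnight fibronectin incubation; test system: AH1F fibroblast monolayer depositing Alexa488-labelled fibronectin into matrix; quantity: 10000 AH1F cells per well; probe or stimulus: fluorescent fibronectin at 24 nM final; signal: fluorescence, ex 485 nm, em 525 nm; evaluation: percent inhibition as loss of matrix-bound fibronectin fluorescence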
Statin myotox sup: protects C2C12 myotubes from simvastatin toxicity. ATP luminescence, 48 h; scaled: DMSO 0, geranylgeraniol control 100. rescue of ATP level, % at 7.49 µM. 330,000 compounds, 0.78% hits. AID 602340;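 active = mean ATP rescue above about 67%, or every replicate alone reaching that limit, limit read from the data, passing the limit was not always enough; inconclusive = no clear call, values can overlap the other calls; inactive = mean under the limit and some replicate under it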;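 note: myotubes were challenged with 10 µM simvastatin during compound exposure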
FGF22 binding: binders of recombinant human FGF22 by thermal shift. activity (Tm shift, normalised), % at 9.99 µM. Q9HCT0. SYPRO orange fluorescence; percent of sucrose octasulfate shift, DMSO zero. 340,000 compounds, 1.5% hits;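 active = mean Tm shift, scaled 0 neutral to 100 positive control, at about 1.3% or above, every replicate too, limit read from the data; inconclusive = no clear call, values can overlap the other calls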
Ecoli rRNA inh: inhibitors of bacterial rRNA selective over humanized ribosomes. E. coli WT GFP vs humanized-ribosome RFP mutants, fluorescence, 24 h; stronger effect = lower value; DMSO median 0, no signal -100. GFP signal change (wild-type ribosome), % (no concentration beside the values). AID 720706. 350,000 compounds, 1.6% hits;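 active = significant combined selectivity score with lowered wild-type GFP, culture density cut under 30%, mutant RFP and density less affected; inactive = any of these conditions unmet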
Active calls of the source: *; ? = inconclusive; / = not tested or not shown; ! = not active in a repeat. In the library only some 4% were active in any assay of this set; here they are far more common.

SMILES | SIRT5 block | E-selectin induc | FN deposition inh | Statin myotox sup | FGF22 binding | Ecoli rRNA inh
c1ccc2c(CCNc3ncnc4nc[nH]c34)cccc2c1 | / | / | / | 85.8* | / | /
Cc1ccc(S(=O)(=O)N2[C@@H](c3ccccc3F)C(C(=O)O)=CC[C@H]2c2cccs2)cc1 | -0.9 | -0.2 | -1.8 | 0.0 | 0.0 | -16.4*
C[C@H](CO)N1C[C@H](C)[C@@H](CN(C)Cc2ccc3c(c2)OCO3)Oc2ccc(NC(=O)C3CC3)cc2CC1=O | -2.1 | -5.4 | / | 7.8 | 0.0 | 5.3
CC(C)(C)S(=O)N1Cc2cc(C(=O)Nc3ccc(-c4ccccc4)cc3)nc(-c3cccc(-c4cccc(F)c4)c3)c2[C@@H]1CCO (some centres not stated) | -6.9 | 28.9* | -12.4 | / | -0.2 | 7.2
CCCC(=O)Nc1ccc2c(c1)OC[C@H](C)N(CCc1ccccc1)C[C@H](C)[C@H](OC)CN(C)C2=O | / | -0.6 | 0.1 | 8.7 | / | 3.4
CCC(=O)N1CC[C@@H]2[C@@H](CO)Nc3ccc(C#Cc4cccnc4)cc3[C@@H]21 | 18.9* | 0.3 | -8.9 | -27.9 | 0.5 | 2.6
O=C(C[C@H]1CC[C@H](NC(=O)Nc2ccccc2)[C@@H](CO)O1)NCc1cccc(F)c1 | -4.7 | 0.3 | / | -5.6 | 0.0 | 0.7
CCSc1cc(C)nc2c(-c3ccc(Cl)cc3)c(C)nn12 | -1.3 | / | / | 92.6* | 0.0 | 14.1
C[C@@H]1CN([C@H](C)CO)C(=O)Cc2cc(NC(=O)Cc3cn(C)c4ccccc34)ccc2O[C@H]1CN(C)Cc1ccc(Cl)c(Cl)c1 | 1.2 | -5.5 | / | 94.9* | 0.0 | -0.7
Cc1ccc([C@@H]2CC=C(C(=O)O)[C@H](c3ccccc3)N2S(=O)(=O)c2ccccc2C)cc1 | -4.3 | 0.1 | -7.2 | 0.1 | / | -12.1
Cc1ccc(C(=O)Nc2ccc(O)cc2C(=O)O)cc1C | 2.5 | / | -1.1 | -0.1 | -0.8 | -25.1*
O=C(COC(=O)c1cc(F)c(F)cc1Cl)NC1CC1 | -5.4 | / | -9.4 | / | -0.3 | 14.2
COCC(=O)N1C[C@@H](C)[C@H](OC)CN(C)C(=O)c2ccc(NC(=O)c3ccc(OC)cc3)cc2OC[C@H]1C | / | -0.2 | 3.0 | -7.7 | / | 1.1
CC(=O)N(C)C[C@H]1Oc2ccc(N(C)C)cc2CC(=O)N(C)C[C@H]1C | / | / | -9.5 | / | / | -1.4
C[C@@H]1CN([C@@H](C)CO)C(=O)c2cccc(NC(=O)c3ccc(-c4nccs4)cc3)c2O[C@H]1CN(C)Cc1ccc(Oc2ccccc2)cc1 | 12.0 | 71.0* | / | -46.1 | -0.5 | 6.7
COc1cc(/C=C2\SC(=O)N(c3ccc(Cl)cc3)C2=O)cc([N+](=O)[O-])c1O | -3.9 | / | / | / | / | -3.4
N#Cc1cccnc1N1CCC(C(N)=O)CC1 | / | 69.5* | -6.2 | / | 0.0 | 16.4
COc1cccc(NC(=O)CSc2ncc(S(=O)(=O)c3ccccc3)c(=O)[nH]2)c1 | 1.5 | -0.4 | -5.4 | 2.0 | 1.8* | 1.7
COc1ccc(S(=O)(=O)Nc2c(C)nc3nc[nH]n3c2=O)cc1 | 0.0 | / | -19.7 | 2.2 | 43.2* | 6.9
CCCCNC(=O)CCn1ccc2cc(S(=O)(=O)N3CCCC3)ccc21 | 1.7 | / | 3.4 | -1.3 | -0.1 | 4.9
COC(=O)[C@@H](NC(=O)CN=[N+]=[N-])c1ccccc1 | -1.6 | / | / | / | -0.4 | /
Cc1ccc(S(=O)(=O)Nc2ccc3c(c2)C(=O)N([C@H](C)CO)C[C@H](C)[C@@H](CN(C)S(=O)(=O)c2ccc(F)cc2)OCCCC[C@H](C)O3)cc1 | 0.5 | 0.9 | / | / | -0.3 | 1.5
CCOc1ccc(C(=O)c2cc([N+](=O)[O-])ccc2N2CCOCC2)cc1 | -0.7 | 0.9 | -19.4 | / | -0.1 | -15.3
COc1ccc(C(=O)N(c2ccccc2)c2nccc3ccccc23)cc1OC | / | 0.2 | 1.5 | 6.8 | 0.2 | -18.5*
O=C(NC(=S)Nc1ccc(Cc2ccncc2)cc1)c1ccccc1F | 1.5 | / | / | / | 43.6* | -30.3
SMILES | SIRT5 block | E-selectin induc | FN deposition inh | Statin myotox sup | FGF22 binding | Ecoli rRNA inh
CC(=O)Nc1ccc(S(=O)(=O)N2CCCC2C(=O)Nc2ccc(F)cc2)cc1 (configuration not stated) | -3.9 | 0.7 | -10.7 | 10.5 | -0.2 | -0.3
C[C@H](CO)N1C[C@H](C)[C@@H](CN(C)C(=O)Nc2ccc3c(c2)OCO3)Oc2ccc(NC(=O)CCCCCC(=O)Nc3ccccc3N)cc2CC1=O | 6.5 | -13.9 | / | 3.0 | -0.2 | 1.9
COc1ccc(NC(=O)Cc2ccc(C)cc2)cc1S(=O)(=O)N1CCCCC1 | 0.2 | 4.7 | 4.4 | -3.9 | 0.0 | -15.6
C[C@@H]1CCCCO[C@H](CN(C)C(=O)NC2CCCCC2)[C@H](C)CN([C@H](C)CO)C(=O)c2cc(NC(=O)Cc3ccccc3)ccc2O1 | / | -0.3 | / | / | / | -4.0
O=C(C[C@H]1CC[C@H]2[C@@H](COC[C@H](O)CN2Cc2cocn2)O1)NCc1cccc(F)c1 | 13.4 | 0.0 | -2.1 | 37.1 | -0.4 | 4.5
C[C@@H]1CN([C@H](C)CO)C(=O)c2cc(NS(=O)(=O)c3cn(C)cn3)ccc2O[C@@H](C)CCCCO[C@@H]1CN(C)S(=O)(=O)c1ccccc1 | 1.9 | / | 8.8 | / | -0.6 | -0.2
CC=Cc1ccc2n(c1=O)C[C@@H]1[C@@H](CO)[C@H](C(=O)NCCOC)[C@H]2N1Cc1nccs1 (mixture of isomers) | -33.2 | -0.3 | / | 34.6 | 0.3 | 0.8
CN(C)c1ccc2c(c1)[C@@H]1C[C@H](CC(=O)NCC3CC3)O[C@H](CO)[C@@H]1O2 | 4.1 | -0.1 | / | -4.6 | -1.3 | 2.5
COc1ccc(C2Nc3ccccc3C(=O)N2Cc2ccccc2)cc1 (configuration not stated) | -13.4 | / | -2.1 | 20.4 | 0.0 | 8.7
C[C@H](CO)N1C[C@H](C)[C@H](CN(C)Cc2ccc3c(c2)OCO3)Oc2ccc(NC(=O)Cc3cn(C)c4ccccc34)cc2C1=O | -4.3 | 43.1* | -1.3 | 44.0 | 0.0 | -0.2

Assay outcomes as filed in PubChem.
